High-throughput results deposited in PubChem by Johns Hopkins Ion Channel Center.
Kir21 block: Kir2.1 (mouse) channel inhibition; HEK293-Kir2.1, FluxOR thallium flux fluorescence; stronger effect = lower value; B-score at 10 µM; hit rate 0.85% among 310,000; AID 1672;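 active = fluorescence ratio B-score at or below minus 3 SD of library scores, with starting-brightness B-score within 2 SD, cut at about -4.2 in these data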;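 note: channel flux triggered by added potassium and thallium sulfate stimulus; B-score of peak minus minimum fluorescence over baseline after thallium stimulus; more negative B-score means stronger Kir2.1 block with less thallium influx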
hERG protect: shields human hERG channel from block by proarrhythmic agents; CHO-hERG, FluxOR thallium flux, dofetilide IC70 present; Q12809; hit rate 0.51% among 310,000; activation (rescue from dofetilide block), less the hit threshold, % at 10 µM;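 active = activation above the mean of controls blocked by dofetilide plus 5 SD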;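 note: thallium influx through hERG after potassium depolarization seen as dye fluorescence rise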
KCNK3 inh: human KCNK3 channel inhibition, primary screen; O14649; B-score at 10 µM; CHO-KCNK3 thallium flux, FluxOR fluorescence; stronger effect = lower value; hit rate 0.84% among 340,000; AID 602410;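 active = B-score under library mean minus 4 SD, starting fluorescence ratio at most library mean plus 5 SD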;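 note: more negative B-score means stronger inhibition of thallium flux through KCNK3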
Target sequence (O14649 whole entry, looked up): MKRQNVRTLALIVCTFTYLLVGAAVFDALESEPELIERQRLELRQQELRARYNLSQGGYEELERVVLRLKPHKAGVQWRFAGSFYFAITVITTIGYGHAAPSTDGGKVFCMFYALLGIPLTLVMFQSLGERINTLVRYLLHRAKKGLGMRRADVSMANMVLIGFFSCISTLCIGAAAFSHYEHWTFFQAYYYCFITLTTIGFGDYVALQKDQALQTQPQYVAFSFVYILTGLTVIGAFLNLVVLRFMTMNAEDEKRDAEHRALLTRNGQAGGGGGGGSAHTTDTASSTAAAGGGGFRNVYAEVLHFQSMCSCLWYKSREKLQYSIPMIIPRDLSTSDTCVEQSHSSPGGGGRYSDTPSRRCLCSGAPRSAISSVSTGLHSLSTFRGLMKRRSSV
KCNQ1 pot: potentiates or activates the human KCNQ1 potassium channel; P51787; CHO-K1 KCNQ1, thallium flux FluxOR fluorescence; stronger effect = higher value; B-score at 10 µM; hit rate 0.35% among 310,000; AID 2648;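 active = fluorescence ratio B-score, a plate-corrected score, at least three library SD, with initial intensity B-score within 5 SD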
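assay system = KCNQ1-transfected CHO-K1 cells | medium = assay buffer with matched DMSO | probe or stimulus = depolarizing K+/Tl+ stimulus, K2SO4 and Tl2SO4 each 12.5 mM in 5x stock | dosing = single dose | incubation = dye 90 min, compound 20 min, room temperature | detection = kinetic FluxOR fluorescence, 10 s baseline plus 110 s post-stimulus | evaluation = ratio B score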
KCNK9 inh: human KCNK9 channel inhibition | HEK293 KCNK9, FluxOR thallium flux fluorescence; stronger effect = lower value | B-score at 10 µM | hit rate 1.2% among 310,000 | Q9NPC2;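 active = ratio B-score over 3 SD below the library mean, with starting fluorescence within 5 SD of its mean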;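 note: negative B-score means less thallium flux so channel inhibition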
KCNQ1 block: human KCNQ1 channel inhibition; P51787; CHO-K1 KCNQ1, FluxOR thallium flux fluorescence; stronger effect = higher value; B-score at 10 µM; hit rate 1.3% among 310,000; AID 2642;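 active = compounds whose thallium flux B-score, printed positive for inhibition, exceeds three library SD while starting fluorescence stays within three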;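 note: channel opened by potassium depolarization with thallium stimulus after 20 min compound exposure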
* hit, by the source's call; i = inactive; x = not tested or not shown. The list is not random: actives were taken first. Their share in the collection is about 3.7%.

SMILES | Kir21 block | hERG protect | KCNK3 inh | KCNQ1 pot | KCNK9 inh | KCNQ1 block
C[C@]12CCC3C(CC[C@H]4C[C@H](O)CC[C@]34C)C1[C@@H](O)C[C@@H]2O (stereo partly drawn) | x | x | i | x | x | x
COP(=O)(OC)C1(O)C(=O)Nc2ccc(Br)cc21 (stereo not drawn) | 0.23 | -7 | i | i | i | i
N#CC(C#N)=Cc1ccc(-c2ccccc2)o1 | -1.3 | -22 | x | i | i | 7*
N#CSCC(=O)N1c2ccccc2CCc2ccccc21 | -6.8* | -15 | i | i | -6.9* | i
O=[N+]([O-])c1ccc(N2CCCCCC2)c2ncccc12 | -0.15 | -4 | i | i | -7.7* | i
CCC1C(c2ccccc2)NC(c2ccccc2)CC1(O)c1ccc(F)cc1 (stereo not drawn) | -4.5* | -19 | i | i | i | i
CCc1ccc(CNCCc2ccc(F)cc2)cc1 | -0.49 | -9 | i | i | i | i
Fc1ccc(C(OCCN2CCCC2)c2ccc(F)cc2)cc1 | -2.9 | -1 | i | i | i | i
CCN(CC(=O)Nc1ccc(C#N)c(Cl)c1)CC(=O)NC(C)(C)C | -2.4 | -2 | i | i | i | i
Nc1ccc2nonc2c1[N+](=O)[O-] | -7.6 | -40 | i | i | i | 11*
O=c1[nH]c(=O)n(-c2ccc(F)cc2)c(O)c1/C=C1\C=Nc2ccccc21 | 0.48 | -8 | i | i | i | 9*
COc1cc(OC)c(OC)cc1CNC(C)C(O)c1ccccc1 (stereo not drawn) | 0.21 | -10 | i | i | i | i
COc1ccccc1-n1c(-c2ccccc2Br)nc2ccccc2c1=O | 0.34 | -8 | i | i | i | i
Clc1ccc(C[n+]2c(-c3ccccc3)cc(-c3ccccc3)cc2-c2ccccc2)cc1 | -13* | -36 | i | i | -8.3* | 13*
c1cc2c(cc1CCNC1C3CC4CC(C3)CC1C4)OCO2 (stereo not drawn) | -4.5* | -5 | i | i | i | 6*
CNC(=O)Oc1cccc2c1OC(C)(C)O2 | x | x | i | x | x | x
Cc1cccc(CN2CCN(Cc3ccc(Cl)cc3)CC2)c1 | -12* | -11 | i | i | i | i
CCCCCn1c(=O)c(C(=O)Nc2ccccc2N)c(O)c2ccccc21 | 1.9 | -1 | i | i | i | i
CN1CCN(c2cc(N3CCCC3)c([N+](=O)[O-])cc2F)CC1 | -1.1 | -12 | i | 9* | i | i
Cn1cccc1C1CCCN1CC(=O)Nc1ccc(C#N)c(Cl)c1 (stereo not drawn) | x | x | i | x | x | x
COc1ccccc1OCCCn1cc(C(C)=O)c2ccccc21 | -2.3 | -20 | i | i | i | i
CC(NCc1ccc(Cl)cc1Cl)C(O)c1ccccc1 (stereo not drawn) | -10* | -3 | i | i | i | i
CCOc1cccc(C2NCc3ccccc3-n3cccc32)c1O (stereo not drawn) | -0.34 | -5 | i | i | i | i
CCNc1cc(N2CCNCC2)ccc1[N+](=O)[O-] | 0.18 | -1 | x | i | i | i
CC(=O)C1C2c3ccccc3O[C@@]1(C)N=c1s/c(=C/c3ccoc3)c(=O)n12 (stereo partly drawn) | -1 | -5 | i | i | i | 7*
SMILES | Kir21 block | hERG protect | KCNK3 inh | KCNQ1 pot | KCNK9 inh | KCNQ1 block
CCN(CC)c1ccc(/C=C2\C(=O)NC(=S)N(c3ccc(OC)cc3OC)C2=O)o1 | -7 | -23 | i | i | i | 6*
CCOc1c(Cl)cc(CNC(C)C(O)c2ccccc2)cc1OC (stereo not drawn) | 0.05 | -21 | i | i | i | i
CC(C)[C@H]1C(=O)N2CCC[C@H]2[C@]2(O)O[C@](NC(=O)[C@@H]3C=C4c5cccc6[nH]cc(c56)C[C@H]4N(C)C3)(C(C)C)C(=O)N12 | x | x | i | x | x | x
CC(NCc1cccc(Cl)c1Cl)C(O)c1ccccc1 (stereo not drawn) | -16* | -5 | i | i | i | i
CCOc1ccc(-n2c(-c3ccoc3)nc3ccccc3c2=O)cc1 | 0.05 | -13 | i | i | i | i
Cc1cc(-c2ccccc2)cc(-c2ccccc2)[n+]1CCc1ccccc1 | -6.9* | -26 | i | i | -8* | 8*
